24 molecules from ChEMBL document CHEMBL1208709, “Synthesis and pharmacological evaluation of 1,1,3-substituted urea derivatives as potent TNF-alpha production inhibitors” (2010) can be followed below.

Assay [1] concerns Rattus norvegicus. The experiment in a line: Antiinflammatory activity in Lewis rat assessed as inhibition of LPS-induced TNFalpha production at 2 mg/kg, po administered 30 mins prior to LPS challenge measured after 1.5 hrs. It counts as functional.
Assay [2] has as its system Rattus norvegicus. The experiment in a line: Antiinflammatory activity in po dosed Lewis rat assessed as inhibition of LPS-induced TNFalpha production administered 30 mins prior to LPS challenge measured after 1.5 hrs. It counts as functional. Put shortly: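 Overnight-fasted male Lewis rats (seven weeks old) were dosed orally at 0.1, 0.3, 1 and 3 mg/kg, 30 min before IV LPS (E. coli 055:B5 in saline). Serum TNF-α was measured by ELISA 1.5 h post-LPS, five rats per group, mean ± SEM. Dunnett's t-test versus vehicle; ED₅₀ taken from the dose-response.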

Calls of active or inactive are those of the source. The rule behind the calls is not given here.

What is called inhibition in vivo is how much of the control response was suppressed. With `CCCCN(CCN1CCOCC1)C(=O)NCCCc1ccncc1`, the inhibition in vivo at 2 mg/kg in assay [1] is 21%.

As for `O=C(NCCCc1ccncc1)N(CCC1CCOCC1)CCN1CCOCC1`, in assay [1], the inhibition entry is “inactive”.

`O=C(NCCCc1ccncc1)N(CCCN1CCOCC1)CCC1CC2CCC1C2` (stereo unspecified): the inhibition in vivo at 2 mg/kg in assay [1] came out at 44%.

As to `O=C(NCCCc1ccncc1)N(CCCC1CCCCC1)CC1CCCCC1`, the inhibition in vivo at 2 mg/kg in assay [1] is 71%.

For the molecule `COCCCN(CCC1CCCCC1)C(=O)NCCCc1ccncc1`, in assay [1], the inhibition entry was “inactive”.

As to `O=C(NCCCc1ccncc1)N(CCN1CCOCC1)CCN1C2CCC1CC2`, in assay [1], the inhibition in vivo at 2 mg/kg was determined as 8%.

By ED50 is commonly meant the dose at which the effect has come halfway, by size or by number of responders. For the molecule `O=C(NCCCc1ccncc1)N(CCCC1CCCCC1)CCC1CCCCC1`, the ED50 in assay [2] was determined as 0.34 mg/kg. For the same molecule, the inhibition in vivo at 2 mg/kg in assay [1] stood at 92%.

Regarding `CCCCN(CCCOC)C(=O)NCCCc1ccncc1`, the inhibition in vivo at 2 mg/kg in assay [1] turned out to be 21%.

With `COCCCN(CCC1CC2CCC1C2)C(=O)NCCCc1ccncc1` (stereo unspecified), the inhibition in vivo at 2 mg/kg in assay [1] was 10%.

In the case of `O=C(NCCCc1ccncc1)N(CCC1CCCCC1)CCC1CCCCC1`, the inhibition in vivo at 2 mg/kg in assay [1] is 91%.

On to `O=C(NCCCc1ccncc1)N(CCC1CCCCC1)CCN1C2CCC1CC2`, for which the inhibition in vivo at 2 mg/kg in assay [1] stood at 48%.

Take `CCOCCN(CCC1CC2CCC1C2)C(=O)NCCCc1ccncc1` (stereo unspecified): the inhibition entry in assay [1] was “inactive”.

As for `CCOCCN(CCC1CCCCC1)C(=O)NCCCc1ccncc1`, in assay [1], the inhibition in vivo at 2 mg/kg came to 4%.

`CCCCCN(CCC12CC3CC(CC(C3)C1)C2)C(=O)NCCCc1ccncc1`: in assay [2], the ED50 came to 1.7 mg/kg. Further, in assay [1], the inhibition in vivo at 2 mg/kg was determined as 72%.

For the molecule `O=C(NCCCc1ccncc1)N(CCCC1CCCCC1)CCC1CCCC1`, in assay [1], the inhibition in vivo at 2 mg/kg was found to be 87%.

With `O=C(NCCCc1ccncc1)N(CCC1CC2CCC1C2)CCN1CCOCC1` (stereo unspecified), the inhibition in vivo at 2 mg/kg in assay [1] is 55%.

For `O=C(NCCCc1ccncc1)N(CCN1CCOCC1)CCC12CC3CC(CC(C3)C1)C2`, the inhibition in vivo at 2 mg/kg in assay [1] was 45%.

In the case of `CCCCN(CCCN1CCOCC1)C(=O)NCCCc1ccncc1`, in assay [1], the inhibition in vivo at 2 mg/kg amounted to 32%.

With `O=C(NCCCc1ccncc1)N(CCC1CCCCC1)CCC1CCOCC1`, in assay [1], the inhibition in vivo at 2 mg/kg was 38%.

Regarding `O=C(NCCCc1ccncc1)N(CCCN1CCOCC1)CCC12CC3CC(CC(C3)C1)C2`, the inhibition in vivo at 2 mg/kg in assay [1] was determined as 45%.

Take `CCCCN(CCOCC)C(=O)NCCCc1ccncc1`: the inhibition result in assay [1] was “inactive”.

As to `O=C(NCCCc1ccncc1)N(CCC1CCCCC1)CCN1CCOCC1`, the inhibition in vivo at 2 mg/kg in assay [1] was found to be 50%.

As for `COCCOCCN(CCC1CCCCC1)C(=O)NCCCc1ccncc1`, the inhibition in vivo at 2 mg/kg in assay [1] came out at 14%.

On to `O=C(NCCCc1ccncc1)N(CCCN1CCOCC1)CCC1CCCCC1`, for which the inhibition in vivo at 2 mg/kg in assay [1] came to 43%.
